DNA FID counter = counter-screen for HCV NS3 helicase inhibitors: DNA intercalator displacement; DNA fluorescent intercalator displacement, fluorescence; inhibition, % at 7.9 µM; 290,000 tested, 0.17% active; AID 1845; in the data active = inhibition above about 37%;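 note: 0% = vehicle and 100% = reference compound; higher means more ethidium bromide displaced from hairpin DNA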
HCV core dimer = blocks dimerization of HCV core protein | TR-FRET GST/Flag-core106 dimerization, 1536-well | inhibition, % at 5 µM | 300,000 tested, 0.33% active | AID 1899;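 active = inhibition above the mean of all tested compounds plus 3 SD, set per screening campaign, cut at about 45% in these data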
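Assay system: Tagged HCV core106 pair (GST and Flag) | Buffer or medium: KF-containing HEPES buffer, pH 7.45, DTT, CHAPS, BSA | Also added: Eu donor and XL665 acceptor anti-tag antibodies | Dosing: One concentration, 5 µM, in 0.5% DMSO | Timing: 4 h at 22.5 °C | Technique: TR-FRET 671 and 617 nm emission | Repeats: Singlicate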
HSP90 inh = HSP90 refolding inhibition in rabbit reticulocyte lysate. 290,000 tested, 0.91% active. luciferase refolding luminescence, 3 h. inhibition, % at 5.6 µM;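 active = inhibition above the screen-wide mean plus 3 SD, computed separately per campaign, cut at about 16% in these data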;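 note: 0% = DMSO wells and 100% = 60 µM geldanamycin wells; inhibitors lower the luminescence because luciferase stays unfolded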
HSF1 inhib = HSF1 inhibition; NIH3T3-HGL HSE-luciferase, MG132-induced, luminescence 8 h; active compounds read low; activity change, negative = inhibition, % at 7.5 µM (by protocol); 300,000 tested, 0.77% active; AID 2098;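 active = more than half of replicate wells show activity change below -50%, luminescence cut by over half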;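 note: luciferase reports HSF-1 transcriptional activity via heat shock element; 0% = median of DMSO wells and -100% = zero luminescence signal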
NS3 helicase inh = inhibitors of Hepatitis C virus NS3 helicase | NS3 helicase DNA unwinding, Cy5 molecular beacon fluorescence | inhibition, % at 10.9 µM | 290,000 tested, 0.56% active | AID 1800;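 active = inhibition above the mean of all tested compounds plus 3 SD, set per campaign, cut at about 35% in these data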;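 note: 0% = DMSO wells and 100% = thioflavine S control wells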
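System: HCV NS3 helicase fragment; control set: DMSO and thioflavine S; technique: Cy5 fluorescence at 0 and 60 min, beacon hairpin quenching; reagent: beacon DNA duplex substrate plus ATP; replicates: singlicate; schedule: 1 h reaction at 25 °C, ATP-initiated; medium: MOPS buffer pH 6.5 with MgCl2, DTT, Tween20, BSA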
HSF-1 act = increases HSF-1 driven luciferase reporter signal; NIH3T3-HGL HSF-1 luciferase reporter, MG132, 8 h; 100% = twice DMSO control signal; 300,000 tested, 1.7% active; activation, % at 9 µM;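 active = mean replicate activation of at least 50% with a set share of replicates each reaching 50%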;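 note: 0% = median of the neutral control wells and 100% = twice that signal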
Starred values were filed as active, the others as inactive; . = not tested or not shown. Rows were chosen to be rich in hits. Some 3.9% of all compounds tested hit in one or more screens of this group.

SMILES | DNA FID counter | HCV core dimer | HSP90 inh | HSF1 inhib | NS3 helicase inh | HSF-1 act
CCCN1CCN(CCCNC(=O)c2cc3c(=O)oc4ccc(C)cc4c3s2)CC1 | 32 | -4 | 0 | 4 | -5 | 6
CCCSc1ncc(Cl)c(C(=O)Nc2ccc(S(=O)(=O)N3CC(C)OC(C)C3)cc2)n1 (centres undefined) | -22 | 8 | 4 | 1 | -9 | 7
O=C(N/N=C/c1sc(=O)n(-c2ccccc2)c1Cl)c1ccccc1 | -9 | 7 | 2 | 35 | -4 | 66*
Cc1cc(C)n(CC(O)COc2ccc(OCC(O)Cn3nc(C)cc3C)cc2)n1 (centres undefined) | -29 | . | -5 | . | -5 | .
O=C(CN1C(=O)c2ccccc2C1=O)Nc1sc2c(c1C(=O)NCc1ccco1)CCCC2 | -3 | 64* | 2 | 2 | 12 | 23
COCCCN1C(=O)c2[nH]nc(-c3ccccc3O)c2C1c1cccc(Cl)c1 (centres undefined) | -35 | 6 | 11 | 36 | -1 | 71*
CCc1noc(C)c1C(=O)NNC(=O)COc1ccc(C)cc1 | . | -3 | . | -3 | . | -12
Cc1csc(C(=O)O)c1-n1cccc1 | 0 | -5 | 4 | 0 | 3 | -1
CCOC(=O)c1ccc(NC(=O)c2cn(CCC#N)nc2-c2ccc3c(c2)OCCO3)cc1 | -22 | -1 | -2 | 0 | -16 | 9
O=c1c2c3c(sc2nc(NCCOCCO)n1Cc1ccco1)CCCCC3 | -26 | -1 | 3 | -62* | -1 | -62
COc1ccc(-c2oc(NC(=O)c3ccc(C)cc3)c(C#N)c2-c2ccc(OC)cc2)cc1 | -3 | 60* | 1 | 8 | -9 | 30
C=CCN(C(=O)CCC(=O)Nc1cc(C)on1)C(C(=O)NC(C)(C)C)c1cccc(OC)c1OC (centres undefined) | -34 | 4 | -1 | 30 | -2 | 83*
O=C(COC(=O)c1ccc(-c2nnc(-c3ccccc3)o2)cc1)c1ccccc1 | 1 | -11 | -5 | 39 | 0 | 51*
CCOc1cccc2sc(N(CCCN(C)C)C(=O)c3ccc(S(=O)(=O)N(C)Cc4ccccc4)cc3)nc12 | 39* | -25 | 7 | 6 | -39 | -5
COc1cccc(CNc2nc(-c3cccnc3)nc3ccccc23)c1 | -21 | 1 | -1 | 22 | 4 | 69*
CCCN(CC(=O)Nc1ccc(Cl)cc1Cl)C(=O)/C=C/c1ccco1 | -21 | 4 | -2 | 50 | 2 | 64*
NC(=O)N/N=C/c1coc2ccc(O)cc2c1=O | 1 | -2 | 3 | -7 | -4 | -6
COc1ccc(S(=O)(=O)Cc2ccc(C(=O)NCCCN(C)c3ccccc3)o2)cc1 | -24 | -4 | 4 | 27 | -6 | 60*
Cc1ccc2nsnc2c1NS(=O)(=O)c1c(C)ccc2nsnc12 | 3 | -6 | 1 | -8 | -3 | -3
C=CCn1c(COc2ccccc2)nnc1SCc1ccc(C#N)cc1 | -29 | 1 | 1 | 1 | -2 | 3
Nc1ccc2nc(-c3cccs3)[nH]c2c1 | 1 | -16 | -2 | 1 | -13 | 10
Cc1ccccc1CN1C(=O)c2ccccc2Sc2ccc(C(=O)NCCN3CCOCC3)cc21 | 7 | -7 | 4 | 27 | -73 | 60*
N#CC(=C=[N-])C1=C(C#N)C(c2ccccc2F)C([n+]2ccccc2)C(O)(C2CC2)N1 (centres undefined) | -2 | 52* | -3 | -6 | 1 | -3
Cc1cc(C(=O)COC(=O)Cc2n[nH]c(=O)c3ccccc23)c(C)n1-c1ccc2c(c1)OCCO2 | -7 | 20 | 1 | -57* | 10 | -58
O=C1c2cccc([N+](=O)[O-])c2C(=O)N1c1ccccc1 | 0 | -23 | 0 | 2 | 16 | 18
SMILES | DNA FID counter | HCV core dimer | HSP90 inh | HSF1 inhib | NS3 helicase inh | HSF-1 act
CNCc1c(OCc2ccccc2F)ccc2ccccc12 | 23 | -1 | 1 | -71* | -22 | -76
CCN(CC)S(=O)(=O)c1ccc(N2CCOCC2)c(NC(=O)c2c3c(nc4ccccc24)CCC3)c1 | -11 | 77* | -3 | -3 | 4 | -8
COc1ccc2cc(/C=N/NC(=O)CN(c3ccccc3)S(=O)(=O)c3ccccc3)c(Cl)nc2c1 | -11 | 16 | 3 | 2 | 3 | 8
Cc1noc(C)c1C(=O)OCC(=O)NC(c1ccccc1)c1ccccc1 | -16 | -3 | -2 | 0 | -7 | 12
COc1ccc(C(=O)NCC(=O)OCc2csc(-c3ccccc3)n2)cc1 | -15 | -3 | 5 | 7 | -4 | 1
O=C(N=Nc1c(O)[nH]c2ccccc12)c1cccs1 | 2 | -15 | 3 | 25 | 0 | 76*
Cc1ccc2oc(=O)c3cc(C(=O)Nc4cc(-c5cccc(F)c5)no4)sc3c2c1 | -2 | -6 | -5 | 6 | 3 | 4
O=C(CCC(=O)OCC(=O)c1ccc(C(F)(F)F)cc1)OCC(=O)c1ccc(C(F)(F)F)cc1 | -1 | 1 | 7 | -7 | 5 | -14
COc1ccc(S(=O)(=O)Nc2cc3c4c(oc3c3ccccc23)CCCC4=O)cc1 | -12 | 14 | 4 | 39 | -2 | 56*
O=C1CCC/C(=N\NC(=O)COc2ccc(Cl)cc2)C1 | -3 | 1 | 2 | -1 | 5 | -5
Cc1ccc(C(=O)Nc2ccccc2Sc2ccccc2)cc1 | -8 | 5 | -3 | 36 | -8 | 57*
COc1cccc(CNC(=O)CN2C(=O)CSc3ccc(S(=O)(=O)N4CCOCC4)cc32)c1 | -8 | -5 | -5 | -8 | 9 | -30
CC(C)N(CCNCC(O)COc1ccc(C(C)(C)c2ccccc2)cc1)C(C)C (centres undefined) | 42* | -9 | 8 | -1 | -59 | -1
CC(/C=N/NC(=O)c1cc(-c2ccccc2)nc2ccccc12)=C\c1ccco1 | -13 | 51* | 11 | 19 | 1 | 55*
COc1cc(C2NC(=O)NC(C)=C2C(=O)OCC2CCCO2)ccc1O (centres undefined) | -4 | -1 | 2 | -87* | 4 | -90
Nc1cc2sc(-c3ccc(C(=O)O)cc3)nc2cc1Cl | -6 | 18 | 18* | -3 | 12 | -8
COc1ccc(OC)c(S(=O)(=O)NCCO)c1 | 8 | -3 | -2 | -5 | 2 | -6
CC(NC(=O)CNC(=O)c1sc2ccccc2c1Cl)c1ccc(S(N)(=O)=O)cc1 (centres undefined) | . | 3 | . | 0 | . | 0
NC(=O)N/N=C/c1cn(CC(=O)Nc2ccc(F)cc2)c2ccccc12 | 3 | 3 | 2 | -2 | -11 | -1
CCNc1ccc(Br)cc(C(=O)/C=C/c2c(Cl)cccc2Cl)c1=O | -21 | -6 | 7 | 49 | 26 | 73*
CC(O/N=C\c1ccccc1O)C(=O)Nc1ccccc1C(=O)N1CCOCC1 (centres undefined) | -11 | -12 | 2 | -58* | -9 | -69
C=CCc1ccc(OCC(O)CO)c(OC)c1 (centres undefined) | -3 | 2 | -2 | 22 | 6 | 71*

Assay outcomes as filed in PubChem.
